Measured values published in ChEMBL document CHEMBL1132571, “1-aryl-4-[(5-methoxy-1,2,3, 4-tetrahydronaphthalen-1-yl)alkyl]piperazines and their analogues: influence of the stereochemistry of the tetrahydronaphthalen-1-yl nucleus on 5-HT1A receptor affinity and selectivity versus alpha1 and D2 receptors. 5” (J Med Chem, 1999).

System: not listed separately
Experiment: Selectivity for D2 receptor compared to 5-HT1A receptor.

Going from `COc1ccccc1N1CCN(CCCN[C@H]2CCCc3c(OC)cccc32)CC1` to `COc1ccccc1N1CCN(CCCNC2CCCc3c(OC)cccc32)CC1` (configuration not stated), the Selectivity rises from 68 to 106.

Compared with `COc1cccc2c1CCC[C@H]2CCCN1CCN(c2ccccn2)CC1`, `COc1cccc2c1CCC[C@@H]2CCCN1CCN(c2ccccn2)CC1` is lower in Selectivity: 261 for the first, 196 for the second.

Going from `COc1cccc2c1CCCC2CCCN1CCN(c2ccccc2)CC1` (configuration not stated) to `COc1cccc2c1CCC[C@@H]2CCCN1CCN(c2ccccc2)CC1`, the Selectivity falls from 220 to 205.

Compared with `COc1ccccc1N1CCN(CCN[C@H]2CCCc3c(OC)cccc32)CC1`, `COc1ccccc1N1CCN(CCNC2CCCc3c(OC)cccc32)CC1` (configuration not stated) is lower in Selectivity: 93 for the first, 49 for the second.

Compared with `COc1cccc2c1CCC[C@H]2CCCN1CCN(c2ccccc2)CC1`, `COc1cccc2c1CCCC2CCCN1CCN(c2ccccn2)CC1` (configuration not stated) is higher in Selectivity: 254 for the first, 259 for the second.

Compared with `COc1ccccc1N1CCN(CCCN[C@@H]2CCCc3c(OC)cccc32)CC1`, `COc1ccccc1N1CCN(CCN[C@@H]2CCCc3c(OC)cccc32)CC1` is higher in Selectivity: 271 for the first, 320 for the second.

Target: T1, 5-hydroxytryptamine receptor 1A (Rattus norvegicus, UniProt P19327)
T1 sequence (P19327 whole entry): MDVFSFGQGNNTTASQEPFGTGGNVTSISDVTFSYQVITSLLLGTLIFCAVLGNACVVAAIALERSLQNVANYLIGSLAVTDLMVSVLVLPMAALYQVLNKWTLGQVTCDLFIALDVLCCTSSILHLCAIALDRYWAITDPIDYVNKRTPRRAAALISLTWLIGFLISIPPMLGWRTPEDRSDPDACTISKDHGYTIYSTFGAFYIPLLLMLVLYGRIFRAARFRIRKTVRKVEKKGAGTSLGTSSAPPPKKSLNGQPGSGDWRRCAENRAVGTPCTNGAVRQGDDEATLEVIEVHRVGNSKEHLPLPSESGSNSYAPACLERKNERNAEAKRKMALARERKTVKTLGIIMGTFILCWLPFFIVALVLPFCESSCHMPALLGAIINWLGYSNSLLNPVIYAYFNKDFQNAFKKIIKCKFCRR
Experiment: In vitro inhibition of [3H]8-OH-DPAT binding to rat 5-HT 1a receptors.
Summary of the method: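 Rat hippocampal membranes labelled with [3H]-8-OH-DPAT by standard binding methods, in competition with eight to nine test concentrations. Specific binding was over 80% of total. IC50 derived from inhibition of specific radioligand binding by LIGAND analysis.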

`NCCCC1(CCCN)CCc2cccc(O)c2C1` and `COc1cccc2c1CCC[C@H]2CCCN1CCN(c2ccccn2)CC1` are within 1.5-fold of each other in IC50: 2.5 nM for the first, 2.3 nM for the second.

Going from `COc1ccccc1N1CCN(CCCN[C@H]2CCCc3c(OC)cccc32)CC1` to `COc1ccccc1N1CCN(CCCN[C@@H]2CCCc3c(OC)cccc32)CC1`, the IC50 falls from 34 nM to 7 nM (4.9-fold). The second is the more potent here.

First: COc1cccc2c1CCC[C@@H]2CCCN1CCN(c2ccccc2)CC1
Second: COc1cccc2c1CCC[C@H]2CCCN1CCN(c2ccccc2)CC1
The IC50 of the first is 1.8-fold higher: 4.3 nM for the first, 2.4 nM for the second.

`COc1ccccc1N1CCN(CCN[C@H]2CCCc3c(OC)cccc32)CC1` and `COc1ccccc1N1CCN(CCN[C@@H]2CCCc3c(OC)cccc32)CC1` are within 1.5-fold of each other in IC50: 7 nM for the first, 10 nM for the second.

Going from `COc1cccc2c1CCC[C@@H]2CCCN1CCN(c2ccccn2)CC1` to `COc1ccccc1N1CCN(CCC[C@H]2CCCc3c(OC)cccc32)CC1`, the IC50 falls from 4.5 nM to 1.6 nM (2.8-fold). The second is the more potent here.

`COc1ccccc1N1CCN(CCC[C@@H]2CCCc3c(OC)cccc32)CC1` gave an IC50 of 1.3 nM.

Target: D(2) dopamine receptor (Rattus norvegicus, UniProt P61169)
Sequence (P61169 whole entry): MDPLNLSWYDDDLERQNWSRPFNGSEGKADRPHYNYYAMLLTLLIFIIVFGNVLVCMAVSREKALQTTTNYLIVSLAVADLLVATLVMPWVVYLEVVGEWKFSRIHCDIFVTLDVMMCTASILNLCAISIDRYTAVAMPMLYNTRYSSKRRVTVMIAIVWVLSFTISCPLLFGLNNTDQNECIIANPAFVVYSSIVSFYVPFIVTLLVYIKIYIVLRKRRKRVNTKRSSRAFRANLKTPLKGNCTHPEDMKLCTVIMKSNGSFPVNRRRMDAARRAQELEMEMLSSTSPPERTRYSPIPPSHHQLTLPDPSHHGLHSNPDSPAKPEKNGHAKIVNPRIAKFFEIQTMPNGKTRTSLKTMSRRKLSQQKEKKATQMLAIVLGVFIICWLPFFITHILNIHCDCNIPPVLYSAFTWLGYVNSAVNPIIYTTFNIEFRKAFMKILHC
Experiment: In vitro inhibition of [3H]spiroperidol binding to rat Dopamine D2 receptors.

`COc1ccccc1N1CCN(CCCN[C@H]2CCCc3c(OC)cccc32)CC1` and `COc1ccccc1N1CCN(CCCN[C@@H]2CCCc3c(OC)cccc32)CC1` are within 1.5-fold of each other in IC50: 2300 nM for the first, 1900 nM for the second.

`COc1cccc2c1CCC[C@H]2CCCN1CCN(c2ccccn2)CC1` and `COc1cccc2c1CCC[C@@H]2CCCN1CCN(c2ccccn2)CC1` are within 1.5-fold of each other in IC50: 600 nM for the first, 880 nM for the second.

Compared with `COc1ccccc1N1CCN(CCC(=O)N[C@H]2CCCc3c(OC)cccc32)CC1`, `COc1ccccc1N1CCN(CCC(=O)N[C@@H]2CCCc3c(OC)cccc32)CC1` is 3-fold lower in IC50: 2600 nM for the first, 870 nM for the second. The second is the more potent here.

`COc1cccc2c1CCC[C@@H]2CCCN1CCN(c2ccccc2)CC1` and `COc1cccc2c1CCC[C@H]2CCCN1CCN(c2ccccc2)CC1` are within 1.5-fold of each other in IC50: 880 nM for the first, 610 nM for the second.

Compared with `COc1ccccc1N1CCN(CCN[C@H]2CCCc3c(OC)cccc32)CC1`, `COc1ccccc1N1CCN(CCN[C@@H]2CCCc3c(OC)cccc32)CC1` is 4.9-fold higher in IC50: 650 nM for the first, 3200 nM for the second. The first is the more potent here.

Target: T2, Adrenergic receptor alpha-1 (Rattus norvegicus, UniProt P15823+P23944+P43140)
T2 sequence (P15823 whole entry): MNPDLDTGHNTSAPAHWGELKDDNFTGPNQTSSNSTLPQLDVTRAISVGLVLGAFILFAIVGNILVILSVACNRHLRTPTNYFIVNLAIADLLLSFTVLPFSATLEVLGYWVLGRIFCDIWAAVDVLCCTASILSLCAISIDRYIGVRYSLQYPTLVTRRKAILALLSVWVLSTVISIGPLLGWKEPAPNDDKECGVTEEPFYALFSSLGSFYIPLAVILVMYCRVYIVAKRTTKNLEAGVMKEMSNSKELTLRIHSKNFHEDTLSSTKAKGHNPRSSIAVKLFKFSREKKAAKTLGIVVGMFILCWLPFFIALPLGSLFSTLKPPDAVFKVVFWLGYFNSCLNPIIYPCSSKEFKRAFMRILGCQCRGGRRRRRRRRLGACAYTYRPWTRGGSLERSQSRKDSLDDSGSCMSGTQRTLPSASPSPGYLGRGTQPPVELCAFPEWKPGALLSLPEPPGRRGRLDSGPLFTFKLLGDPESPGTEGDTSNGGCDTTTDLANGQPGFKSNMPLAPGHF
T2 sequence (P23944 whole entry): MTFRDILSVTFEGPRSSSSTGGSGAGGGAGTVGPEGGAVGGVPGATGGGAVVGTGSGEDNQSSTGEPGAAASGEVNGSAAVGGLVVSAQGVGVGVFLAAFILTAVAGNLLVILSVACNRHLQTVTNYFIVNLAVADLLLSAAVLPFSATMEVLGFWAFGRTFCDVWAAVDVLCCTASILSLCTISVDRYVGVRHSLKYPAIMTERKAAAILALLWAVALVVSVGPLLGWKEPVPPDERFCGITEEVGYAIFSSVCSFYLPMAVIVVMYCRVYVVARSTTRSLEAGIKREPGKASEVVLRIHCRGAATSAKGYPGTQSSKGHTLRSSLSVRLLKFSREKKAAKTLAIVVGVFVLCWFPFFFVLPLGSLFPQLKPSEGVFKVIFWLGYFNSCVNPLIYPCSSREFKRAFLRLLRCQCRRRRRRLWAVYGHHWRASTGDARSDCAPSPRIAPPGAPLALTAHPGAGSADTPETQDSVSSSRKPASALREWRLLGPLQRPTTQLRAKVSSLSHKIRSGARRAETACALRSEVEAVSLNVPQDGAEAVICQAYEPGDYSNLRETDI
T2 sequence (P43140 whole entry): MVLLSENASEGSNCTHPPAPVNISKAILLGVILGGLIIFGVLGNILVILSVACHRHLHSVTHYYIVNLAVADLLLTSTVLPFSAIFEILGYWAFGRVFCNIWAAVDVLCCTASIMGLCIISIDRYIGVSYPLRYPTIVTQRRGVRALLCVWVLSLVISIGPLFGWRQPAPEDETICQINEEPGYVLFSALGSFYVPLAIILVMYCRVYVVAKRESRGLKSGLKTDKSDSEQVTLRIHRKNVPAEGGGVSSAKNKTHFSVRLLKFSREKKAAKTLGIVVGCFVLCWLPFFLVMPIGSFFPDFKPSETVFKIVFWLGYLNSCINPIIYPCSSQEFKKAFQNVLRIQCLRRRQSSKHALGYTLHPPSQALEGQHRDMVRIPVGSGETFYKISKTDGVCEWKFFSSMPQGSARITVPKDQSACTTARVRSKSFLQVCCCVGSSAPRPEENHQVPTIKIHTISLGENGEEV
Experiment: In vitro inhibition of [3H]prazosin binding to rat alpha-1 adrenergic receptors.
Assay type: protein assay
Summary of the method: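 [3H]Prazosin displacement in rat brain cortex membranes, standard binding procedure, with eight to nine concentrations of each hydrochloride salt. Specific binding was above 80% of total. LIGAND program used to obtain IC50 from inhibition of specific binding.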

First: COc1ccccc1N1CCN(CCCN[C@H]2CCCc3c(OC)cccc32)CC1
Second: COc1ccccc1N1CCN(CCCN[C@@H]2CCCc3c(OC)cccc32)CC1
The IC50 of the first is 2.6-fold lower: 649 nM for the first, 1700 nM for the second.

Going from `COc1cccc2c1CCC[C@H]2CCCN1CCN(c2ccccn2)CC1` to `COc1cccc2c1CCC[C@@H]2CCCN1CCN(c2ccccn2)CC1`, the IC50 falls from 580 nM to 85 nM (6.8-fold).

Compared with `COc1ccccc1N1CCN(CCC(=O)N[C@H]2CCCc3c(OC)cccc32)CC1`, `COc1ccccc1N1CCN(CCC(=O)N[C@@H]2CCCc3c(OC)cccc32)CC1` is 3.2-fold higher in IC50: 240 nM for the first, 770 nM for the second.

First: COc1cccc2c1CCC[C@@H]2CCCN1CCN(c2ccccc2)CC1
Second: COc1cccc2c1CCC[C@H]2CCCN1CCN(c2ccccc2)CC1
The IC50 of the first is 16-fold lower: 61 nM for the first, 950 nM for the second.

First: COc1ccccc1N1CCN(CCN[C@H]2CCCc3c(OC)cccc32)CC1
Second: COc1ccccc1N1CCN(CCN[C@@H]2CCCc3c(OC)cccc32)CC1
The IC50 of the first is 4.4-fold lower: 228 nM for the first, 1000 nM for the second.

Going from `COc1ccccc1N1CCN(CCC[C@H]2CCCc3c(OC)cccc32)CC1` to `COc1ccccc1N1CCN(CCC[C@@H]2CCCc3c(OC)cccc32)CC1`, the IC50 rises from 0.8 nM to 33 nM (41-fold).

System: not listed separately
Experiment: Selectivity for alpha-1 receptor compared to 5-HT1A receptor.

First: COc1ccccc1N1CCN(CCCN[C@H]2CCCc3c(OC)cccc32)CC1
Second: COc1ccccc1N1CCN(CCCNC2CCCc3c(OC)cccc32)CC1 (configuration not stated)
The Selectivity of the first is lower: 19 for the first, 88 for the second.

First: COc1cccc2c1CCC[C@H]2CCCN1CCN(c2ccccn2)CC1
Second: COc1cccc2c1CCC[C@@H]2CCCN1CCN(c2ccccn2)CC1
The Selectivity of the first is higher: 252 for the first, 19 for the second.

First: COc1cccc2c1CCCC2CCCN1CCN(c2ccccc2)CC1 (configuration not stated)
Second: COc1cccc2c1CCC[C@@H]2CCCN1CCN(c2ccccc2)CC1
The Selectivity of the first is higher: 86 for the first, 14 for the second.

First: COc1ccccc1N1CCN(CCN[C@H]2CCCc3c(OC)cccc32)CC1
Second: COc1ccccc1N1CCN(CCNC2CCCc3c(OC)cccc32)CC1 (configuration not stated)
The Selectivity of the first is higher: 33 for the first, 29 for the second.

Going from `COc1cccc2c1CCC[C@H]2CCCN1CCN(c2ccccc2)CC1` to `COc1cccc2c1CCCC2CCCN1CCN(c2ccccn2)CC1` (configuration not stated), the Selectivity falls from 396 to 122.

Compared with `COc1ccccc1N1CCN(CCCN[C@@H]2CCCc3c(OC)cccc32)CC1`, `COc1ccccc1N1CCN(CCN[C@@H]2CCCc3c(OC)cccc32)CC1` is lower in Selectivity: 243 for the first, 100 for the second.
